Measured values taken from ChEMBL document CHEMBL1136954, “Toward the back-up of boceprevir (SCH 503034): discovery of new extended P4-capped ketoamide inhibitors of hepatitis C virus NS3 serine protease with improved potency and pharmacokinetic profiles” (J Med Chem, 2009).

What was measured:
[1] = Inhibition of HCV NS4A-tethered single chain NS3 serine protease by spectrophotometric assay; parameters: species or system Hepacivirus hominis
Procedure, shortened: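 Continuous assay with NS4A-tethered single-chain NS3 serine protease; potency given as Ki*.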

[2] = test system: Hepatitis C virus; test: Antiviral activity against Hepatitis C virus genotype 1 infected in human hepatocytes by replicon assay; type: functional, Hepacivirus hominis; conditions: genotype 1, Hepatocyte
Procedure, shortened: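 HCV genotype 1 replicon cell assay; EC90 reported, within 3-fold at 95% confidence for a single assay and within 2-fold for multiple assays.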

[3] = Cytotoxicity against human hepatocytes assessed as effect on GAPDH RNA level […]; type: cell-based, Hepatocyte
Procedure, shortened: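 Counter-screen for cellular toxicity measuring GAPDH; CC50 reported.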

SMILES | Ki [1] | EC90 [2] | CC50 [3]
CC(C)[C@H](NC(=O)N[C@H](C(=O)N1C[C@H]2[C@@H]([C@H]1C(=O)NC(CC1CC1)C(=O)C(N)=O)C2(C)C)C(C)(C)C)C(=O)C1CCC1 (mixture of isomers) | 0.02 µM | 0.35 µM | > 5 µM
CC(C)[C@H](NC(=O)N[C@H](C(=O)N1C[C@H]2[C@@H]([C@H]1C(=O)NC(CC1CC1)C(=O)C(N)=O)C2(C)C)C(C)(C)C)c1nnn[nH]1 (mixture of isomers) | 0.01 µM | 1 µM | > 5 µM
CC(C)[C@](C)(NC(=O)N[C@H](C(=O)N1C[C@H]2[C@@H]([C@H]1C(=O)NC(CC1CC1)C(=O)C(N)=O)C2(C)C)C(C)(C)C)C(=O)OCc1ccccc1 (mixture of isomers) | 0.044 µM | 0.5 µM | > 5 µM
CO/N=C(\c1ccccc1)[C@@H](NC(=O)N[C@H](C(=O)N1C[C@H]2[C@@H]([C@H]1C(=O)NC(CC1CC1)C(=O)C(N)=O)C2(C)C)C(C)(C)C)C(C)C (mixture of isomers) | 0.05 µM |  | > 5 µM
CC(C)(C)[C@H](NC(=O)NC1(C(=O)O)CCCCC1)C(=O)N1C[C@H]2[C@@H]([C@H]1C(=O)NC(CC1CC1)C(=O)C(N)=O)C2(C)C (mixture of isomers) | 0.009 µM | 5 µM | > 5 µM
CC(C)(C)[C@H](NC(=O)NC1(C(=O)OCC2CC2)CCCCC1)C(=O)N1C[C@H]2[C@@H]([C@H]1C(=O)NC(CC1CC1)C(=O)C(N)=O)C2(C)C (mixture of isomers) | 0.039 µM | 0.06 µM | > 5 µM
CC(C)(C)[C@H](NC(=O)NC1(C(=O)OCc2ccco2)CCCCC1)C(=O)N1C[C@H]2[C@@H]([C@H]1C(=O)NC(CC1CC1)C(=O)C(N)=O)C2(C)C (mixture of isomers) | 0.028 µM | 0.03 µM | > 5 µM
C[C@@H](OC(=O)C1(NC(=O)N[C@H](C(=O)N2C[C@H]3[C@@H]([C@H]2C(=O)NC(CC2CC2)C(=O)C(N)=O)C3(C)C)C(C)(C)C)CCCCC1)c1ccccc1 (mixture of isomers) | 0.08 µM | 0.6 µM | > 5 µM
CC(C)(C)[C@H](NC(=O)N[C@H](C(=O)N1C[C@H]2[C@@H]([C@H]1C(=O)NC(CC1CC1)C(=O)C(N)=O)C2(C)C)C(C)(C)C)C(=O)OCc1ccccc1 (mixture of isomers) | 0.067 µM | 0.05 µM | > 5 µM
CC(C)(C)[C@H](NC(=O)NC1(C(=O)OCc2ccccc2)CCCC1)C(=O)N1C[C@H]2[C@@H]([C@H]1C(=O)NC(CC1CC1)C(=O)C(N)=O)C2(C)C (mixture of isomers) | 0.058 µM | 0.03 µM | > 5 µM
CC(C)(NC(=O)N[C@H](C(=O)N1C[C@H]2[C@@H]([C@H]1C(=O)NC(CC1CC1)C(=O)C(N)=O)C2(C)C)C(C)(C)C)C(=O)OCc1ccccc1 (mixture of isomers) | 0.21 µM | 1.48 µM | > 5 µM
C=C(c1ccccc1)[C@@H](NC(=O)N[C@H](C(=O)N1C[C@H]2[C@@H]([C@H]1C(=O)NC(CC1CC1)C(=O)C(N)=O)C2(C)C)C(C)(C)C)C(C)C (mixture of isomers) | 0.05 µM |  | > 5 µM
CC(C)[C@H](NC(=O)N[C@H](C(=O)N1C[C@H]2[C@@H]([C@H]1C(=O)NC(CC1CC1)C(=O)C(N)=O)C2(C)C)C(C)(C)C)C(=O)O[C@H](C)c1ccccc1 (mixture of isomers) | 0.08 µM | 0.6 µM | > 5 µM
CC(C)(C)[C@H](NC(=O)NC1(C(=O)NCc2ccccc2)CCCCC1)C(=O)N1C[C@H]2[C@@H]([C@H]1C(=O)NC(CC1CC1)C(=O)C(N)=O)C2(C)C (mixture of isomers) | 0.044 µM | 5 µM | > 5 µM
CC(C)(C)[C@H](NC(=O)NC1(COC(=O)c2ccccc2)CCCCC1)C(=O)N1C[C@H]2[C@@H]([C@H]1C(=O)NC(CC1CC1)C(=O)C(N)=O)C2(C)C (mixture of isomers) | 0.12 µM | 1 µM | > 5 µM
C=CCNC(=O)C(=O)C(CCCC)NC(=O)[C@@H]1[C@@H]2[C@H](CN1C(=O)[C@@H](NC(=O)N[C@H](C(=O)C1CC1)C1CCCCC1)C(C)(C)C)C2(C)C (mixture of isomers) | 0.038 µM | 0.9 µM | > 5 µM
CO[C@H](c1ccccc1)[C@@H](NC(=O)N[C@H](C(=O)N1C[C@H]2[C@@H]([C@H]1C(=O)NC(CC1CC1)C(=O)C(N)=O)C2(C)C)C(C)(C)C)C(C)C (mixture of isomers) | 0.06 µM |  | > 5 µM
CC(=O)[C@@H](NC(=O)N[C@H](C(=O)N1C[C@H]2[C@@H]([C@H]1C(=O)NC(CC1CC1)C(=O)C(N)=O)C2(C)C)C(C)(C)C)C(C)C (mixture of isomers) | 0.014 µM | 0.4 µM | > 5 µM

Continued, in another order:

Ki [1] | SMILES | EC90 [2] | CC50 [3]
0.008 µM | CC1(NC(=O)N[C@H](C(=O)N2C[C@H]3[C@@H](C2C(=O)NC(CC2CCC2)C(=O)C(N)=O)C3(C)C)C(C)(C)C)CCCCC1 (some centres not stated) | 0.2 µM | > 5 µM
0.013 µM | CC(C)[C@H](NC(=O)N[C@H](C(=O)N1C[C@H]2[C@@H]([C@H]1C(=O)NC(CC1CC1)C(=O)C(N)=O)C2(C)C)C(C)(C)C)C(=O)OCc1ccccc1 (mixture of isomers) | 0.035 µM | > 5 µM
0.17 µM | CC(C)(C)[C@H](NC(=O)NC1(C(=O)OCc2ccccc2)CC1)C(=O)N1C[C@H]2[C@@H]([C@H]1C(=O)NC(CC1CC1)C(=O)C(N)=O)C2(C)C (mixture of isomers) | 1 µM | > 5 µM
0.012 µM | CC(C)[C@H](NC(=O)N[C@H](C(=O)N1C[C@H]2[C@@H]([C@H]1C(=O)NC(CC1CC1)C(=O)C(N)=O)C2(C)C)C(C)(C)C)C(=O)C(C)(C)C (mixture of isomers) | 0.2 µM | > 5 µM
0.012 µM | CC(C)C(=O)[C@@H](NC(=O)N[C@H](C(=O)N1C[C@H]2[C@@H]([C@H]1C(=O)NC(CC1CC1)C(=O)C(N)=O)C2(C)C)C(C)(C)C)C(C)C (mixture of isomers) | 0.15 µM | > 5 µM
0.01 µM | CC(C)(C)[C@H](NC(=O)N[C@H](C(=O)OCc1ccccc1)C1CCCCC1)C(=O)N1C[C@H]2[C@@H]([C@H]1C(=O)NC(CC1CC1)C(=O)C(N)=O)C2(C)C (mixture of isomers) | 0.02 µM | > 5 µM
0.11 µM | CC(C)(C)[C@H](NC(=O)NC1(C(=O)NS(=O)(=O)c2ccccc2)CCCCC1)C(=O)N1C[C@H]2[C@@H]([C@H]1C(=O)NC(CC1CC1)C(=O)C(N)=O)C2(C)C (mixture of isomers) | 5 µM | > 5 µM
0.009 µM | CC(C)(C)[C@H](NC(=O)N[C@H](C(=O)OCc1ccccc1)C1CCCC1)C(=O)N1C[C@H]2[C@@H]([C@H]1C(=O)NC(CC1CC1)C(=O)C(N)=O)C2(C)C (mixture of isomers) | 0.025 µM | > 5 µM
0.059 µM | CC(C)[C@@H](Cc1ccccc1)NC(=O)N[C@H](C(=O)N1C[C@H]2[C@@H]([C@H]1C(=O)NC(CC1CC1)C(=O)C(N)=O)C2(C)C)C(C)(C)C (mixture of isomers) |  | > 5 µM
0.03 µM | COC(=O)C1(NC(=O)N[C@H](C(=O)N2C[C@H]3[C@@H]([C@H]2C(=O)NC(CC2CC2)C(=O)C(N)=O)C3(C)C)C(C)(C)C)CCCCC1 (mixture of isomers) | 0.2 µM | > 5 µM
0.013 µM | CC(C)[C@H](NC(=O)N[C@H](C(=O)N1C[C@H]2[C@@H]([C@H]1C(=O)NC(CC1CC1)C(=O)C(N)=O)C2(C)C)C(C)(C)C)C(=O)C1CCCCC1 (mixture of isomers) | 0.2 µM | > 5 µM
0.006 µM | CC(C)[C@H](NC(=O)N[C@H](C(=O)N1C[C@H]2[C@@H]([C@H]1C(=O)NC(CC1CC1)C(=O)C(N)=O)C2(C)C)C(C)(C)C)C(=O)NS(=O)(=O)c1ccccc1 (mixture of isomers) | 5 µM | > 5 µM
0.077 µM | CC(C)[C@H](NC(=O)N[C@H](C(=O)N1C[C@H]2[C@@H]([C@H]1C(=O)NC(CC1CC1)C(=O)C(N)=O)C2(C)C)C(C)(C)C)[C@H](O)c1ccccc1 (mixture of isomers) |  | > 5 µM
0.039 µM | CC(C)(C)[C@H](NC(=O)NC1(C(=O)OCc2ccoc2)CCCCC1)C(=O)N1C[C@H]2[C@@H]([C@H]1C(=O)NC(CC1CC1)C(=O)C(N)=O)C2(C)C (mixture of isomers) | 0.02 µM | > 5 µM
0.1 µM | CC(C)(C)[C@H](NC(=O)NC1(C(=O)c2ccccc2)CCCCC1)C(=O)N1C[C@H]2[C@@H]([C@H]1C(=O)NC(CC1CC1)C(=O)C(N)=O)C2(C)C (mixture of isomers) | 2 µM | > 5 µM
0.01 µM | CC(C)(C)[C@H](NC(=O)N[C@H](C(=O)OCc1ccccc1)C1CC1)C(=O)N1C[C@H]2[C@@H]([C@H]1C(=O)NC(CC1CC1)C(=O)C(N)=O)C2(C)C (mixture of isomers) | 0.02 µM | > 5 µM
0.027 µM | C=CCNC(=O)C(=O)C(CC1CC1)NC(=O)[C@@H]1[C@@H]2[C@H](CN1C(=O)[C@@H](NC(=O)N[C@H](C(=O)C1CC1)C1CCCCC1)C(C)(C)C)C2(C)C (mixture of isomers) | 0.45 µM | > 5 µM
0.29 µM | CC(C)[C@@](C)(NC(=O)N[C@H](C(=O)N1C[C@H]2[C@@H]([C@H]1C(=O)NC(CC1CC1)C(=O)C(N)=O)C2(C)C)C(C)(C)C)C(=O)OCc1ccccc1 (mixture of isomers) |  | > 5 µM
